From ChEMBL document CHEMBL1759925, “Rapidly photoactivatable ATP probes for specific labeling of tropomyosin within the actomyosin protein complex” (Bioorg Med Chem Lett, 2011)
Active and inactive are the calls of the source.

Columns and labels:
Gallus gallus [1] = species on record: Gallus gallus; experiment: Binding affinity to chicken skeletal muscle tropomyosin within actomyosin protein complex at 125 uM after 1 hr followed by 10 mins irradiation with UVA by SDS-PAGE analysis using coomassie brilliant blue staining; assay type: tissue-based; details: Muscle tissue
Gallus gallus [2] = species on record: Gallus gallus; experiment: Binding affinity to chicken skeletal muscle tropomyosin within actomyosin protein complex at 125 uM after 1 hr followed by 10 mins irradiation with UVA by chemiluminescent assay using avidin-horseradish peroxidase conjugate; assay type: tissue-based; details: Muscle tissue
Procedure, shortened: (§1)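 Actomyosin (3.9 µg) was incubated for 1 h with photoaffinity ATP probe in 30 mM Tris–HCl (pH 7.2), 5 mM MgCl₂ and 1 mM EGTA, then irradiated with 360 nm light. Photoproducts were resolved on 10% SDS–PAGE, transferred to PVDF, and labeled proteins visualized by chemiluminescence using avidin-HRP conjugate.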

Gallus gallus [3] = species on record: Gallus gallus; experiment: Binding affinity to chicken skeletal muscle actin within actomyosin protein complex at 125 uM after 1 hr followed by 10 mins irradiation with UVA by chemiluminescent method using avidin-horseradish peroxidase conjugate in presence of 1 mM of calcium chloride
Procedure, shortened: (§2)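 Actomyosin (3.9 µg) was incubated with photoaffinity ATP probe for 1 h in 30 mM Tris–HCl (pH 7.2), 5 mM MgCl₂ and 1 mM CaCl₂, with no EGTA. Samples were then irradiated at 360 nm, separated by 10% SDS–PAGE and blotted to PVDF. Labeled bands were detected by chemiluminescence with avidin-HRP conjugate.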

Gallus gallus [4] = species on record: Gallus gallus; experiment: Binding affinity to chicken skeletal muscle myosin within actomyosin protein complex at 125 uM after 1 hr followed by 10 mins irradiation with UVA by chemiluminescent method using avidin-horseradish peroxidase conjugate in presence of 1 mM of calcium chloride; procedure, shortened: as §2
Gallus gallus [5] = species on record: Gallus gallus; experiment: Binding affinity to chicken skeletal muscle actomyosin at 125 uM after 1 hr followed by 10 mins irradiation with UVA by chemiluminescent method using avidin-horseradish peroxidase conjugate in presence of 1 mM of calcium chloride; procedure, shortened: as §2
Gallus gallus [6] = species on record: Gallus gallus; experiment: Binding affinity to chicken skeletal muscle tropomyosin within actomyosin protein complex at 125 uM after 1 hr followed by 10 mins irradiation with UVA by Western blot analysis; assay type: tissue-based; details: Muscle tissue; procedure, shortened: as §1
Gallus gallus [7] = species on record: Gallus gallus; experiment: Binding affinity to chicken skeletal muscle tropomyosin within actomyosin protein complex at 125 uM after 1 hr followed by 10 mins irradiation with UVA by chemiluminescent assay using avidin-horseradish peroxidase conjugate in presence of 1 mM of calcium chloride; procedure, shortened: as §2

Measured: Activity

Nc1ncnc2c1ncn2[C@@H]1O[C@H](COP(=O)(O)OP(=O)(O)OP(=O)(O)NCc2ccc(C3(C(F)(F)F)N=N3)cc2OCCOCCOCCNC(=O)CCCC[C@@H]2SC[C@@H]3NC(=O)N[C@@H]32)[C@@H](O)[C@H]1O
active: Gallus gallus [1] | Gallus gallus [2]

Nc1ncnc2c1ncn2[C@@H]1O[C@H](COP(=O)(O)OP(=O)(O)OP(=O)(O)NCc2ccc(C3(C(F)(F)F)N=N3)cc2)[C@@H](O)[C@H]1O
active: all assays above
